For two compounds, Activity results are on record in ChEMBL document CHEMBL1137645, “Functional characterization of TcaA: minimal requirement for teicoplanin susceptibility and role in Caenorhabditis elegans virulence” (2007).

Type in all cases: functional, organism-based
Assay [1] relates to Staphylococcus aureus. The assay can be described thus: Induction of VraSR-dependent tcaA gene expression in Staphylococcus aureus KVR expressing N315 delta-vraSr mutant at 10 ug/mL after 30 mins by Northern blot analysis. The method in brief: (§1)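 Total RNA, 10 µg per sample, was separated on a 1.5% agarose–20 mM guanidine thiocyanate gel in 1x TBE, then Northern blotted.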

The test system of assay [2] is Staphylococcus aureus. The assay can be described thus: Induction of VraSR-dependent tcaA gene expression in Staphylococcus aureus N315 at 16 ug/mL after 30 mins by Northern blot analysis. The method in brief: as §1
Assay [3] relates to Staphylococcus aureus. The assay can be described thus: Induction of VraSR-dependent tcaA gene expression in Staphylococcus aureus N315 at 10 ug/mL after 30 mins by Northern blot analysis. The method in brief:
as §1

The test system of assay [4] is Staphylococcus aureus. The assay can be described thus: Induction of VraSR-dependent tcaA gene expression in Staphylococcus aureus KVR expressing N315 delta-vraSr mutant at 2 ug/mL after 30 mins by Northern blot analysis. The method in brief: as §1

Activity calls are given as the source filed them. No cut-off for these calls is given here.

With `Cc1onc(-c2ccccc2)c1C(=O)N[C@@H]1C(=O)N2[C@@H]1SC(C)(C)[C@@H]2C(=O)O`, the result with Staphylococcus aureus [1] and with Staphylococcus aureus [4] was inactive. The result with Staphylococcus aureus [2] and in the assay with Staphylococcus aureus [3] was Active.

With `CN[C@H](CC(C)C)C(=O)N[C@H]1C(=O)N[C@@H](CC(N)=O)C(=O)N[C@H]2C(=O)N[C@H]3C(=O)N[C@H](C(=O)N[C@H](C(=O)O)c4cc(O)cc(O)c4-c4cc3ccc4O)[C@H](O)c3ccc(c(Cl)c3)Oc3cc2cc(c3O[C@@H]2O[C@H](CO)[C@@H](O)[C@H](O)[C@H]2O[C@H]2C[C@](C)(N)[C@H](O)[C@H](C)O2)Oc2ccc(cc2Cl)[C@H]1O`, the outcome in the assay on Staphylococcus aureus [1] and in the assay with Staphylococcus aureus [4] was inactive. For the same compound, the result with Staphylococcus aureus [2] and in the assay with Staphylococcus aureus [3] was Active.
